Screens from PubChem BioAssay.
Dynein transport: dynein cargo transport inhibition | 3617.4 mouse cells, GR-EGFP nuclear translocation imaging; test concentration mostly 20 µM; stimulated with dexamethasone, 1 µM; hits give low values | z-score, hits read low | hit rate 0.47% among 220,000 | AID 1381;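 active = plate z-score of nuclear minus cytoplasmic receptor signal below a set negative limit, without overly bright fluorescence or cell loss, cut at about -3.5 in these data, passing the limit was not always enough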;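 note: z-score of nuclear minus cytoplasmic ring GR-EGFP intensity difference per well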
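Medium: Induction medium lacking tetracycline, stripped serum | Probe or stimulus: 1.0 µM final dexamethasone stimulus | Schedule: 48 h induction, then 1 h compound, then 30 min agonist, 37 °C | Signal: Automated 10x imaging of fixed Hoechst-stained cells | Evaluation: Per-cell GR-EGFP intensity, nucleus versus surrounding cytoplasmic ring, well-averaged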
CHOP UPR activ: activators of apoptotic arm of unfolded protein response (CHOP) | CHO-CHOP luciferase reporter, UPR activation, luminescence; percent of tunicamycin response over DMSO baseline | activation, % at 10 µM | hit rate 0.34% among 330,000;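 active = at 10 µM dose, activation of 40% or more, normalized to positive control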;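 note: 100% = tunicamycin at 10 µg/mL and 0% = DMSO alone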
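System: CHO CHOP reporter cells. Amount: 500 cells per well. Buffer or medium: F12 medium, 10% FBS. Compound dosing: one dose, 10 µM in 0.5% DMSO. Incubation: 6 h compound exposure at 37 °C after overnight seeding. Technique: Steady-Glo luciferase luminescence. Benchmarks: tunicamycin and DMSO controls.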
XBP1 UPR activ: activators of adaptive arm of unfolded protein response (XBP1). hit rate 0.33% among 330,000. AID 463104. CHO-XBP1 luciferase reporter, IRE1-XBP1 UPR activation, luminescence; percent of tunicamycin response, DMSO as zero. activation, % at 20 µM;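 active = versus positive control, 20 µM dose yields 30% or more activation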;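 note: 100% = tunicamycin at 10 µg/mL and 0% = DMSO only wells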
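assay system = CHO-XBP1 luciferase reporter cells | amount = 1000 cells/well | buffer or medium = F12 plus 10% FBS | compound dosing = single point, 20 µM final compound, 1% DMSO | incubation = 16-18 h cell attachment at 37 °C, then 6 h compound exposure | detection = Steady-Glo luminescence read | controls = tunicamycin 10 µg/mL and vehicle-only wells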
CHOP inhibitor: CHOP inhibition in unfolded protein response. inhibition, % at 10 µM. hit rate 3.8% among 220,000. CHO-K1 CHOP-promoter luciferase, tunicamycin-induced, 15-18 h;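 active = compounds that reduced the stress-induced luciferase reporter signal by more than about 70% of percent inhibition, limit read from the data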;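 note: 0% = tunicamycin plus vehicle and 100% = wells without tunicamycin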
L major viab: inhibitors of Leishmania major promastigote growth. AID 1063. Leishmania major promastigotes, resazurin fluorescence viability. inhibition, % at 10 µM. hit rate 9% among 200,000; in the data active = inhibition above about 50%;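 note: promastigotes grown with compound for 44 hours at 28 °C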
T cruzi inh: T. cruzi replication inhibition | T. cruzi beta-gal in NIH3T3, luminescence, 90 h | AID 1885 | inhibition, % (no concentration beside the values) | hit rate 1.4% among 300,000;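 active = mean inhibition across valid replicates above about 55%, limit read from the data; inconclusive = mean below that limit but half or more replicates reach it; inactive = mean below it, under half of replicates reach it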;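 note: signal also drops with host cell toxicity which is not excluded here; 0% = plate median of DMSO wells and 100% = zero luminescence signal; higher percent means less beta-gal luminescence so fewer parasites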
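System – NIH/3T3 host cells with β-galactosidase reporter T. cruzi · Doses – single 50 nL compound addition per well in DMSO · Reagent – 5000 T. cruzi trypomastigotes/well · Medium – Low-serum DMEM with 2% FBS · Timing – ≥90 h infection period, 3 h prior cell attachment · Evaluation – parasite load inhibition, % · Technique – GalScreen luminescence, 60 min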
Lmaj promast 1uM: blocks Leishmania major promastigote growth at 1 uM, repeat screen; shares compounds with L major viab; L. major promastigote growth, resazurin fluorescence, 48 h; inhibition, % at 1 µM; hit rate 13% among 1,100; AID 1258;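 active = inhibition above about 50% in both repeat tests, limit read from the data; inconclusive = one repeat under the set limit, the other over it; inactive = both repeats under the set limit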
An asterisk follows results filed as active; u = inconclusive; x = no result given. This is one part of a sample in which hits are shown more often than they occur.

SMILES	Dynein transport	CHOP UPR activ	XBP1 UPR activ	CHOP inhibitor	L major viab	T cruzi inh	Lmaj promast 1uM
C=C(C)COc1ccc(-c2[nH]ncc2-c2ccc(OC)cc2)c(O)c1	0.97	-2	0	38	x	7	x
CC(C)c1ccc(/C=N/Nc2ccc(C(=O)O)cc2)cc1	-1.1	-11	-8	84*	57*	27	-20
COc1ccc(Nc2nc(N)nc(CN3CCC(Cc4ccccc4)CC3)n2)cc1	0.27	-1	0	43	87*	-17	x
CC[C@]12c3[nH]c4cc(CCC(=O)N(C)C)ccc4c3CCN1C(=O)[C@@H](CC(=O)NCC13CC4CC(CC(C4)C1)C3)C[C@@H]2C(=O)N1CCN(C(=O)c2ccco2)CC1	x	1	0	x	x	x	x
COc1cccc(CNC(=O)CCCc2nnc3n(C)c(=O)c4sccc4n23)c1	x	0	-6	x	x	1	x
CCOCCCNC(=S)N1CCN(Cc2ccc3c(c2)OCO3)CC1	-0.46	-1	2	16	74*	-13	x
CN(C(=O)c1cc2ccccc2o1)c1c(N)n(Cc2ccccc2)c(=O)[nH]c1=O	x	1	3	x	x	x	x
N#C/C(=C\c1cn(CCOc2ccccc2)c2ccccc12)C(=O)NCc1cccs1	0.59	0	-4	5	55*	-1	-13
CN(Cc1ccccc1)S(=O)(=O)CCNC(=O)c1ccc2c(c1)OCO2	x	1	-2	x	x	-6	x
COc1ccc(OC)c(NC(=O)c2ccc3c(c2)C(=O)N(CC2CCCO2)C3=O)c1 (stereo unspecified)	x	0	9	x	x	-3	x
Cc1nn(Cc2ccc(Cl)cc2)c(=O)n1N(C)c1ncc(C(F)(F)F)cc1Cl	-0.014	1	0	81*	94*	23	-17
C=CC[C@@H]1C=C(C)C[C@H](C)C[C@H](OC)[C@H]2O[C@@](O)(C(=O)C(=O)N3CCCC[C@H]3C(=O)O[C@H](/C(C)=C/[C@@H]3CC[C@@H](O)[C@H](OC)C3)[C@H](C)[C@@H](O)CC1=O)[C@H](C)C[C@@H]2OC	x	1	-5	x	x	14	x
Cc1ccccc1NC(=S)N/N=C/C(C)c1ccccc1 (stereo unspecified)	-0.44	1	-2	18	97*	-11	x
CC(C)N1CCc2c(sc(NC(=O)c3ccc4ccccc4c3)c2C(N)=O)C1	x	5	1	x	x	39	x
Cc1onc(-c2ccccc2)c1C(=O)Nc1ccccc1N1CCOCC1	0.72	-1	1	17	69*	-5	x
COc1cc(-c2c(C#N)c(N)nc(SCc3ccncc3)c2C#N)cc(OC)c1OC	-0.26	1	0	-13	98*	53	61*
CCOc1ccc(-c2noc(-c3cccnc3)n2)cc1OC	-0.12	4	5	-16	71*	-8	46
Cc1ccccc1NS(=O)(=O)c1ccc2[nH]c(=O)[nH]c2c1	0.67	0	1	-3	-2	5	x
Cc1ccc(NC(=O)Nc2sc(=S)n(C)c2C)cc1	-0.22	1	2	-6	59*	-19	-17
CC1CC1C(=O)N1CCN(S(=O)(=O)c2cc(C(F)(F)F)cc(C(F)(F)F)c2)CC1 (stereo unspecified)	x	-1	-4	x	x	x	x
CC(=O)c1cccc(NC(=O)N2C3CCC2CC(NC(=O)C2CC2)C3)c1 (stereo unspecified)	0.037	3	1	11	1	4	x
CCOC(=O)c1ccccc1NC(=O)c1ccccc1N(C)S(C)(=O)=O	-0.84	-1	1	51	90*	-4	-3
CCCCSc1nnc(-c2ccc(C)cc2)c2ccccc12	0.67	x	x	64	91*	16	5
Cc1ccc(-c2nnc(N3CCN(c4ccccn4)CC3)c3ccccc23)cc1	1.3	3	0	70	91*	29	6
CC(C)(C)C(=O)/C=c1\[nH]c(=O)/c(=C\c2ccc(F)cc2)s1	-0.049	3	-2	81*	73*	-3	-4
SMILES	Dynein transport	CHOP UPR activ	XBP1 UPR activ	CHOP inhibitor	L major viab	T cruzi inh	Lmaj promast 1uM
O=C(O)COc1ccc(/C=N/NC(=O)c2cn(-c3ccccc3)nc2-c2ccccc2)cc1	x	1	1	x	x	-14	x
C=CC[N+](C)(C)CCCNC(=O)/C=N/O	1.7	4	1	-1	73*	-10	-8
C=CCN(CC=C)C(=O)c1c(OC)cccc1OC	-0.8	-3	-2	-3	1	-4	x
COC(=O)C1CCN(CCCOc2ccc(CN3CCN(c4ccc([N+](=O)[O-])cc4)CC3)cc2)CC1	0.93	0	1	-14	95*	26	x
CCOC(=O)C1=C(COC(=O)C2(C)CC2(Cl)Cl)NC(=O)NC1c1ccccc1 (stereo unspecified)	0.11	1	1	0	9	-12	x
CCOC(=O)c1sc(NC(=O)C(C)C)c(C#N)c1C	-0.87	0	0	-7	-1	-17	x
CCc1ccc(/C=C/c2c[nH]c3ccccc23)[n+](CC)c1	-0.28	0	-1	6	100*	40	10
COc1ccc(C(c2c(C)n(C)n(-c3ccccc3)c2=O)c2c(C)n(C)n(-c3ccccc3)c2=O)cc1OC	x	1	-3	x	x	-5	x
Cc1ccc(OCc2ccc(C(=O)NN)o2)c([N+](=O)[O-])c1	0.2	2	1	-1	x	-7	x
CC(=O)c1c(N2CCN(c3cccc(Cl)c3)CC2)nc(=S)n(-c2ccccc2)c1C	-1	1	-6	51	91*	25	-9
CCOC(=O)c1nnn(-c2nonc2-n2cccc2)c1CCl	-1.2	26	7	-126	100*	-27	57*
C#CCSc1cc(C(F)(F)F)nc(-c2ccccn2)n1	-0.55	0	-1	14	4	8	x
Cc1ccc2nc(-c3ccccn3)cc(C(=O)NC3CCN(C)CC3)c2c1	0.61	x	x	-9	-4	17	x
CCOc1ccccc1NC(=O)CC1Nc2cc(C)c(C)cc2NC1=O (stereo unspecified)	-1.4	0	0	20	5	-3	x
O=C(CN1C(=O)/C(=C/c2cccc(Br)c2)SC1=S)N1CCCC1	-0.048	1	-4	20	27	-2	x
CC(C)(C)c1ccc(-n2nc(C#N)c(Cl)cc2=O)cc1	-0.11	-9	-10	108*	101*	66*	92*
CCC1(O)CC(c2ccccc2)=NN1C(=O)c1ccccc1F (stereo unspecified)	x	0	-1	x	x	-32	x
CCOC(=O)C(C)Sc1nc2c([nH]c3ccccc32)c(=O)n1C (stereo unspecified)	0.32	1	1	26	26	24	x
CC(=O)OC1C(N2CCCCC2)c2c(ccc(/C=C/C(=O)N3CCCCC3)c2O)OC1(C)C (stereo unspecified)	2	7	3	77*	73*	5	-22
Cc1nn(-c2ccccc2)c(N)c1Sc1cccc([N+](=O)[O-])c1	0.66	0	-5	11	52*	38	14
Cc1nn(-c2cccc(C(F)(F)F)c2)c(Cl)c1/C=N/Nc1cccc(C(=O)O)c1	-0.21	x	x	-16	90*	-4	-8
